# Source: PubChem BioAssay (several laboratories)
# Shown are actives, neighbours in structure and some others; about 4.4% of the full set was active somewhere.
# AI-2 QS modul – modulates the Vibrio harveyi AI-2 quorum sensing system. Vibrio harveyi JMH597 AI-2 luminescence/OD600 ratio, 9 h; hits give low values; strain lacks LuxN and CqsS sensors; 0 = neutral-control median. AID 2094. activity change, % at 7.5 µM. 0.4% of 300,000 active; in the data active = activity change below about -75%, passing the limit was not always enough;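 note: luminescence divided by OD600 gain over 9 h not by final OD600 alone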
# m5-HT2A agonist – activates the mouse 5-HT2A serotonin receptor; P35363; CHO-K1 mHTR2A beta-arrestin complementation, luminescence; percent of 30 µM serotonin response; activation, % at 7.6 µM; 0.66% of 360,000 active; AID 624169;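 active = activation above a run cutoff, the mean activation of all tested compounds plus 3 SD, cut at about 14% in these data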;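 note: 0% = plate median of compound wells and 100% = 30 µM serotonin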
# TbMetRS inhib – Trypanosoma brucei MetRS inhibition | purified T. brucei MetRS, ATP depletion, Kinase-Glo luminescence | inhibition, % at 11.9 µM | 0.4% of 360,000 active | AID 624268;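 active = inhibition above a per-plate cutoff of the control wells' mean inhibition plus 3 SD, cut at about 5.5% in these data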;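 note: 0% = DMSO wells median and 100% = median of wells with control inhibitor compound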
#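 assay system = parasite MetRS enzyme | timing = 15 min preincubation, 2 h reaction, all 25 °C | evaluation = percent inhibition relative to median high and low control wells | medium = HEPES buffer containing pyrophosphatase, BSA, spermine, DTT | compound = single dose, 11.9 µM final nominal, 0.9% final DMSO | detection = Kinase-Glo luminescence, ATP depletion format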
# MsrA inh – bovine MsrA inhibition | 0.75% of 360,000 active | purified bovine MsrA, absorbance read-out | inhibition, % at 15.5 µM; in the data active = inhibition above about 4.5%;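 note: 0% = vehicle wells with enzyme and 100% = reference inhibitor wells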
# AHR act – activators of human aryl hydrocarbon receptor; P35869; AHR-responsive luciferase reporter cells, luminescence; activation, % at 5 µM; 2.5% of 320,000 active; in the data active = activation above about 47%;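 note: 0% = vehicle wells and 100% = reference agonist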
# Target sequence (P35869 whole entry, looked up): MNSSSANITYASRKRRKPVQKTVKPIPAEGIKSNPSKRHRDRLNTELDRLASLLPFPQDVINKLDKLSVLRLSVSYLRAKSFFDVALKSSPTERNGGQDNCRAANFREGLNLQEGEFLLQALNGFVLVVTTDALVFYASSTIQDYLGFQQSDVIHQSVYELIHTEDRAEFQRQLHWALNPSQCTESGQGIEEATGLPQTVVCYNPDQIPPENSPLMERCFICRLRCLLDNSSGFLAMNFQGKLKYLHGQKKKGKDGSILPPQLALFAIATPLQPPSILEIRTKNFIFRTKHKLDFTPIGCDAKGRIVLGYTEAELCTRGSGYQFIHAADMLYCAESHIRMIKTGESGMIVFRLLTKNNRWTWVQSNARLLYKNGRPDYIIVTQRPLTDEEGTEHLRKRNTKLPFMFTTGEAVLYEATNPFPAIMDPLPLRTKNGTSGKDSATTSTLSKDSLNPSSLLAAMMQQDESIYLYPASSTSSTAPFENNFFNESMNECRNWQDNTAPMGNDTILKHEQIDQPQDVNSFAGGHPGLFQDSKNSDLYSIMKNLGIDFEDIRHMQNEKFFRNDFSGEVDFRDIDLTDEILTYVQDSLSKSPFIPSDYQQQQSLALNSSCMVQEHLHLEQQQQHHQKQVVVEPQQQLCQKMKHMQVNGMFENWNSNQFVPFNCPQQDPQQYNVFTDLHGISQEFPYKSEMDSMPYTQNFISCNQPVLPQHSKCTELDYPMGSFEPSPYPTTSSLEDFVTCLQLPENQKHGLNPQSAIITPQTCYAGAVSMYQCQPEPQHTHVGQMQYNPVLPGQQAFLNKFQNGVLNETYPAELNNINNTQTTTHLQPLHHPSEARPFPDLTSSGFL
# MsrA act – activators of bovine methionine sulfoxide reductase A; purified bovine MsrA, absorbance read-out; activation, % at 10.6 µM; 0.3% of 360,000 active; in the data active = activation above about 7.5%;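 note: 0% = vehicle and 100% = reference activator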
# The depositor's hits bear a star; ? = inconclusive; · = no result given.
SMILES,AI-2 QS modul,m5-HT2A agonist,TbMetRS inhib,MsrA inh,AHR act,MsrA act
O=C1NC(Cc2cnc[nH]2)C(=O)N2CCCC12 (centres undefined),·,·,·,-0.2,·,·
Cc1cccc(NC(=O)CNC(=O)[C@H](CCc2ccccc2)NC(=O)[C@H]2O[C@@H](n3cnc4c(N)ncnc43)[C@H](O)[C@@H]2O)c1C,·,·,·,0.5,·,·
O=S(=O)(NC1CC(NS(=O)(=O)OCC(Cl)(Cl)Cl)C2CCCCC12)OCC(Cl)(Cl)Cl (centres undefined),24.6,15.4*,0.1,·,10.0,-5.1
S=c1[nH]c(-c2ccccc2)cn1/N=C/c1ccccc1Br,-10.4,0.9,-0.3,0.2,62.4*,-1.1
Cc1cc(OCC(=O)NCCc2c[nH]c3ccccc23)c2c(C)cc(=O)oc2c1,19.7,0.8,-1.6,0.8,1.4,-4.7
Cc1ccc(-c2nc(C#N)c(NCCc3ccccn3)o2)cc1,25.7,1.8,-1.6,-0.6,72.9*,-9.1
COCCCNC(=O)c1c(N)n(-c2ccc3c(c2)OCO3)c2nc3ccccc3nc12,3.9,-0.3,-0.7,1.3,51.9*,-0.4
Cc1ccc(C(=O)OCC(=O)NC2CCCC2)cc1C,-2.7,0.0,-0.2,0.1,0.1,-1.3
CCc1cc(C(=O)Nc2ccc(OC)nc2)sc1C,44.7,-3.3,-0.4,-0.1,20.1,-1.6
Cc1cc(SCC(=O)c2ccc3c(c2)OCO3)nc2ccccc12,-4.2,0.5,-0.2,-0.9,63.7*,-3.2
CN1CCN(C2OC(=O)c3ccccc32)CC1 (centres undefined),29.8,-0.2,-0.4,-0.9,-3.6,-8.6
Cn1ncc(Br)c1C(=O)Nc1ccc(Cl)cn1,47.0,4.0,-0.1,0.0,64.8*,-4.4
COc1ccccc1CNC(=O)COC(=O)C1CCN(c2ccc(C(F)(F)F)cn2)CC1,30.3,-5.2,-0.6,0.9,5.2,-1.2
Cc1cc(N/N=C/c2ccccc2Br)nc2ccccc12,-7.4,-0.5,0.3,-1.2,52.2*,-5.5
Cc1sc2c(c1C)CN(C(C)(C)C)CN2C(=O)c1ccccc1,-5.2,3.4,0.1,1.2,24.5,3.7
CCOc1cc(C(=O)Nc2ccc3c(c2)OCO3)ccc1OC(F)F,7.6,-2.0,-0.2,1.4,50.6*,-1.2
Cc1ccc2nc(/C(C#N)=C\c3ccc([N+](=O)[O-])o3)[nH]c2c1,?,12.0,0.7,0.1,32.7,4.2
COc1ccc(NC(=S)NC(=O)/C=C/c2ccco2)c(OC)c1,25.0,-5.6,-1.1,2.6,67.9*,-8.0
Clc1ccccc1-c1nc(N/N=C/c2cccnc2)c2ccccc2n1,14.6,0.0,-0.3,2.2,66.7*,-5.9
Cc1cc2c(c(=O)o1)[C@@]1(C(=O)N(c3ccccc3)c3ccccc31)C1=C(CCCC1=O)O2,·,·,·,0.1,·,·
COc1ccc(N2N=NN(C(C)C)C2=C(Cl)c2nnnn2-c2ccc(OC)cc2)cc1,·,-2.8,-0.3,-0.7,·,-0.7
COc1ccc(-c2sc3ccc(OC)cc3c2C#CCCO)cc1,-10.0,-11.4,-0.3,·,60.9*,-3.7
COC(=O)c1ccccc1NC(=O)Nc1cc(C(C)(C)C)on1,16.7,6.6,0.2,-0.5,6.7,-3.0
Cc1sc2ncn(CC(=O)NCCCC(=O)Nc3ccc(C(C)C)cc3)c(=O)c2c1C,-0.6,-2.7,0.8,0.5,4.1,-1.5
Cn1c(C=O)c(C#Cc2ccccc2)c2ccccc21,·,-2.2,-0.2,0.5,72.6*,-6.9
SMILES,AI-2 QS modul,m5-HT2A agonist,TbMetRS inhib,MsrA inh,AHR act,MsrA act
C#CCn1c(=NC(=O)c2ccc(S(=O)(=O)N3CCc4ccccc4C3)cc2)sc2cc(S(N)(=O)=O)ccc21,32.2,1.6,-0.1,·,0.5,-2.4
O=[N+]([O-])c1cc(C=Nc2ccc3ccccc3c2)ccc1Br,14.9,9.8,-0.1,0.5,68.4*,-3.0
O=C(CN1C(=O)CCC1=O)Nc1nc(-c2ccc(Cl)s2)cs1,-20.0,3.6,-0.5,0.8,77.9*,-1.6
Cc1cc(Nc2ccc(Br)cc2F)n2nc(C)nc2n1,21.8,0.7,-1.6,0.3,55.8*,0.3
Cc1cccc(NC(=O)c2ccc(COc3cccc4ccccc34)o2)n1,2.4,3.0,-0.6,-0.7,70.9*,-1.9
O=C(COC(=O)COc1ccccc1F)NCCc1ccc(F)cc1,·,5.1,0.0,-0.1,-1.9,-0.8
C[C@H](CO)N1C[C@H](C)[C@@H](CN(C)Cc2ccccc2)Oc2c(NC(=O)C3CC3)cccc2C1=O,·,0.5,-0.4,-0.5,3.8,-10.4
CCOc1ccccc1NC(=O)c1cccc2c1C(=O)N(CCOC)C2,33.0,2.0,-0.9,0.1,69.2*,1.3
COc1ccc(C(CNC(=O)c2cccc(S(=O)(=O)Nc3ccc(F)cc3)c2)N2CCCCC2)cc1 (centres undefined),·,-10.0,-0.3,-0.4,·,-4.4
CC(C)c1cc(N=NC(N)=O)cc(C(C)C)c1O,-13.2,2.3,-0.5,4.6*,-2.9,-5.6
CCNC(=S)N=Nc1c(O)[nH]c2ccc([N+](=O)[O-])cc12,7.2,2.6,-1.6,1.3,27.3,-15.9
CCOc1cc(N2CCOCC2)c(OCC)cc1NC(=O)c1ccc(-n2ccnc2)c([N+](=O)[O-])c1,13.3,-2.2,2.1,-0.4,3.1,-0.7
Clc1ccc(-c2ccnc(-n3cccc3)n2)s1,-2.8,-0.5,0.4,0.0,53.1*,-0.5
CC(=O)N(C(C)=O)c1ncn(C)c1S(=O)(=O)Nc1ccccc1,·,-1.2,-0.3,-0.4,·,-1.5
O=C(c1ccco1)N1CCN(C(=S)Nc2ccccc2Cl)CC1,17.8,15.1*,-0.3,-0.3,-3.5,-4.9
O=C(NCCc1ccc(F)cc1)C1CCN(C(=O)Nc2ccccc2)CC1,·,-5.5,-0.2,-0.2,-0.6,-2.6
O=C(C=Cc1ccc(OCc2ccccc2)cc1)c1c(F)cccc1F,·,·,·,0.6,·,·
CC(=O)n1cc(C(C[N+](=O)[O-])SCCN)c2ccccc21 (centres undefined),?,-4.5,-0.4,·,50.5*,-1.2
COc1ccc(OC)c(-c2csc(CCn3nc(C)cc3C)n2)c1,5.1,-4.2,-0.4,-1.2,9.7,-2.6
CCOC(=O)c1nnc(-c2ccccc2)nc1N1CCSCC1,14.5,6.0,-1.0,1.0,39.9,-2.5
Cc1nnc(NC(=O)CCS(=O)(=O)c2ccccc2)s1,48.8,-6.0,0.8,-1.2,16.3,0.0
CCOc1ccc(CN(C)CC(=O)Nc2ccccc2C(=O)NC2CC2)cc1,·,-7.6,0.8,-0.1,·,-3.5
N/C(=N\OC(=O)c1ccccc1)c1cccnc1,11.7,-3.2,1.5,0.8,27.7,-14.6
COc1ccc(OC)c(NC(=O)Cn2c(=O)n(CC3CCCO3)c(=O)c3cc(OC)c(OC)cc32)c1 (centres undefined),26.5,4.8,-0.3,1.1,1.2,-7.0
COC1Cc2ccccc2N(C(N)=O)c2ccccc21 (centres undefined),-7.9,8.6,-0.1,0.1,47.5*,-3.0
